Format in all cases: functional, cell-based
One test has as its system KB. The test can be described thus: Cytotoxicity against human KB cells by MTT assay. An outline of the steps:
(§1)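 Cells grown in RPMI-1640 with 10% fetal calf serum plus penicillin and streptomycin, 37 °C, 5% CO₂. Compounds in DMSO, final ≤2% (v/v), tested in 96-well cultures with MTT staining. IC₅₀ = concentration cutting optical density 50% versus untreated cells; three replicate wells per point; mean of three independent determinations.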
On the technique in general: Formazan colour is commonly taken as a measure of viable cells.

Test [1] in a line: Cytotoxicity against human Blu-87 cells by MTT assay. The gist of the method:
as §1

The subject of another test is 769-P. The test can be described thus: Cytotoxicity against human 769-P cells by MTT assay. An outline of the steps:
as §1

A further test relates to SCaBER. The test can be described thus: Cytotoxicity against human SCaBER cells by MTT assay. An outline of the steps: as §1
For the next test, the system named is HT-29. The test can be described thus: Cytotoxicity against human HT-29 cells by MTT assay. An outline of the steps: as §1
A further test relates to 786-0. The test can be described thus: Cytotoxicity against human 786-0 cells by MTT assay. An outline of the steps:
as §1

A further test has as its system A-375. The test can be described thus: Cytotoxicity against human A375 cells by MTT assay. The gist of the method:
as §1

For a further test, the system named is A549. The test can be described thus: Cytotoxicity against human A549 cells by MTT assay. An outline of the steps: as §1
The next test has as its system MCF7. The test can be described thus: Cytotoxicity against human MCF7 cells by MTT assay. An outline of the steps: as §1
A further test relates to HepG2. The test can be described thus: Cytotoxicity against human HepG2 cells by MTT assay. An outline of the steps:
as §1

A further test relates to Bel-7402. The test can be described thus: Cytotoxicity against human Bel7402 cells by MTT assay. An outline of the steps: as §1
Another test deals with BGC-823. The test can be described thus: Cytotoxicity against human BGC823 cells by MTT assay. An outline of the steps: as §1
The next test relates to HeLa. The test can be described thus: Cytotoxicity against human HeLa cells by MTT assay. The gist of the method: as §1
For another test, the system named is U-251. The test can be described thus: Cytotoxicity against human U251 cells by MTT assay. The gist of the method: as §1
A further test concerns OS-RC-2. The test can be described thus: Cytotoxicity against human OS-RC2 cells by MTT assay. The gist of the method:
as §1

In general, IC50 refers to the concentration needed to halve the response being measured. For the compound `CCCCn1c2cc(OCc3ccccc3)ccc2c2ccnc(C)c21`, the IC50 worked out at 45 µM in the test on KB; 32.7 µM in test [1]; 17.1 µM with 769-P; 39.7 µM in the test on SCaBER; 26.8 µM with HT-29; 10.1 µM with 786-0. The IC50 was 28.6 µM in the test on A-375; 18.1 µM in the test with A549; 16.9 µM in the test on MCF7; 17.8 µM in the test with HepG2; greater than 100 µM with Bel-7402; 17.2 µM in the test on BGC-823. In addition, it took 47 µM to reach half-maximal inhibition in the test on HeLa (IC50).

In the case of `CC(C)=CCOc1ccc2c3ccnc(C)c3n(CCCc3ccccc3)c2c1`, the IC50 in the test on MCF7 was greater than 100 µM; in the test with HepG2, 21.1 µM; in the test with Bel-7402 it was 24.7 µM; in the test with BGC-823, 32.3 µM; in the test with HeLa, greater than 100 µM.

`CCCCOc1ccc2c3ccnc(C)c3n(CCCc3ccccc3)c2c1`: the IC50 with MCF7 was found to be 68.9 µM; in the test with HepG2 it was 12.4 µM; in the test with Bel-7402, 34.8 µM; in the test on BGC-823, 14 µM; in the test on HeLa it was 88.7 µM.

Take `CCCCCCCCCCOc1ccc2c3ccnc(C)c3n(CCCC)c2c1`: the concentration for half-maximal inhibition (IC50) in the test with HepG2 and with HeLa was greater than 100 µM each time.

For `CCCCn1c2cc(OCC(O)C(F)(F)F)ccc2c2ccnc(C)c21` (stereo not drawn), the half-maximal inhibitory concentration (IC50) in the test on MCF7 was 33.1 µM; with HepG2, greater than 100 µM; with Bel-7402, 62 µM; in the test on BGC-823 it was 96.4 µM; in the test with HeLa, greater than 100 µM.

`Cc1nccc2c3ccc(OCCCc4ccccc4)cc3n(CC(C)C)c12`: the IC50 in the test with MCF7 is 19.5 µM; with HepG2, 27.7 µM; in the test on Bel-7402, greater than 100 µM; in the test on BGC-823 it was 18.5 µM; in the test with HeLa, 27.6 µM.

As for `CCCCOc1ccc2c3ccnc(C)c3n(CC)c2c1`, the IC50 was 18.5 µM in the test on MCF7; 16.3 µM in the test on HepG2; 52.9 µM in the test with Bel-7402; 15.6 µM in the test on BGC-823; 29.2 µM in the test on HeLa.

As to `Cc1nccc2c3ccc(OCC(C)C)cc3n(CC(C)C)c12`, the IC50 was 27.5 µM in the test on KB; 49.6 µM in the test with U-251; 32.3 µM in test [1]; 30.8 µM with 769-P; 28.8 µM with SCaBER; 35.3 µM in the test with HT-29. For the same compound, the IC50 came to 18.1 µM in the test on 786-0; 22.2 µM in the test with A-375; 32.4 µM with A549; 30.5 µM in the test with OS-RC-2; 29.4 µM in the test on MCF7; 36.8 µM with HepG2. Besides, the figures for the IC50 in the test on Bel-7402, with BGC-823 and in the test with HeLa were 42.6 µM, 26.6 µM and 32.3 µM, respectively.

Consider `CCCCCCCCOc1ccc2c3ccnc(C)c3n(CCCc3ccccc3)c2c1`, for which the concentration for half-maximal inhibition (IC50) in the test on HepG2 and with HeLa was greater than 100 µM each time.

For `Cc1nccc2c3ccc(OCc4c(F)c(F)c(F)c(F)c4F)cc3n(CCCc3ccccc3)c12`, the 50% inhibitory concentration (IC50) in the test on HepG2 was greater than 100 µM.

For the compound `CCCCn1c2cc(OCc3c(F)c(F)c(F)c(F)c3F)ccc2c2ccnc(C)c21`, the half-inhibitory concentration (IC50) with MCF7 was greater than 100 µM; in the test with HepG2 it was 13.6 µM; in the test on Bel-7402 it was greater than 100 µM; in the test with BGC-823, 18.3 µM; in the test on HeLa, greater than 100 µM.

Regarding `CCCCCCCCCCOc1ccc2c3ccnc(C)c3n(CC)c2c1`, the IC50 in the test on MCF7 is 45.9 µM; in the test on HepG2, 14.1 µM; with Bel-7402, greater than 100 µM; in the test on BGC-823 it was 15.2 µM; in the test with HeLa it was greater than 100 µM.

On to `CCn1c2cc(OCc3c(F)c(F)c(F)c(F)c3F)ccc2c2ccnc(C)c21`, for which the IC50 in the test with MCF7, in the test with HepG2, with Bel-7402, with BGC-823 and in the test with HeLa was greater than 100 µM in each case.

As for `CCn1c2cc(OCc3ccccc3)ccc2c2ccnc(C)c21`, the half-inhibitory concentration (IC50) is greater than 100 µM with MCF7; 15.5 µM in the test with HepG2; greater than 100 µM in the test on Bel-7402; 17.2 µM in the test on BGC-823; greater than 100 µM with HeLa.

For `CCCCCCCCOc1ccc2c3ccnc(C)c3n(CCCC)c2c1`, the IC50 was 13.6 µM with MCF7; 13.6 µM in the test on HepG2; greater than 100 µM in the test with Bel-7402; 15.4 µM in the test on BGC-823; greater than 100 µM in the test on HeLa.

On to `CCn1c2cc(OC(C)C)ccc2c2ccnc(C)c21`, for which the IC50 in the test on MCF7 is greater than 100 µM; in the test with HepG2, 52.6 µM; in the test with Bel-7402, 43.6 µM; in the test on BGC-823, 59.7 µM; in the test on HeLa, 27.6 µM.

With `CCCCCCCCCCOc1ccc2c3ccnc(C)c3n(CC(C)C)c2c1`, the IC50 in the test on MCF7 is greater than 100 µM; in the test with HepG2 it was greater than 100 µM; with Bel-7402 it was greater than 100 µM; with BGC-823, 74.1 µM; with HeLa, 2 µM.

`CCn1c2cc(OCc3ccccc3)ccc2c2cc[n+](Cc3ccccc3)c(C)c21`: the IC50 was determined as 8.7 µM with KB; 16.2 µM in the test with U-251; 22.1 µM in test [1]; 8.9 µM in the test with 769-P; 46.3 µM in the test with SCaBER; 10.9 µM in the test on HT-29. For the same compound, the IC50 in the test with 786-0 is 15.4 µM; in the test on A-375, 12.3 µM; in the test on A549, 19.6 µM; in the test on OS-RC-2 it was 15.9 µM; in the test with MCF7, 67.6 µM; in the test on HepG2 it was 49.9 µM. Moreover, the IC50 with Bel-7402 stood at 3.6 µM; in the test on BGC-823, 66.1 µM; with HeLa, 56.3 µM.

On to `CCCCn1c2cc(OC(CC)CC)ccc2c2ccnc(C)c21`, for which the IC50 with KB stood at 19.8 µM; in the test with U-251 it was 25.1 µM; in test [1], 16 µM; with 769-P it was 22.2 µM; in the test on SCaBER, 43.8 µM; in the test with HT-29, 25.1 µM. Moreover, the IC50 was determined as 13.4 µM in the test on 786-0; 18.8 µM in the test on A-375; 21 µM with A549; 26.9 µM in the test with OS-RC-2; 5.4 µM in the test on MCF7; 15.6 µM with HepG2. For the same compound, the IC50 in the test with Bel-7402 is 21.5 µM; in the test with BGC-823 it was 16.7 µM; with HeLa it was 28.2 µM.

Take `CCOc1ccc2c3cc[n+](Cc4ccccc4)c(C)c3n(CC)c2c1`: the half-inhibitory concentration (IC50) with KB was 4.6 µM; in the test with U-251 it was 15.2 µM; in [1], 23.4 µM; with 769-P it was 6.4 µM; with SCaBER, 19.8 µM; in the test with HT-29, 10.2 µM. Further, the IC50 in the test with 786-0 turned out to be 9.6 µM; in the test on A-375, 6.8 µM; in the test on A549 it was 11.2 µM; with OS-RC-2 it was 7.8 µM.

For the compound `Cc1nccc2c3ccc(OCC(C)C)cc3n(CCCc3ccccc3)c12`, the IC50 is greater than 100 µM with MCF7; 12.9 µM with HepG2; 39.3 µM with Bel-7402; 23 µM in the test with BGC-823; greater than 100 µM in the test on HeLa.

With `Cc1nccc2c3ccc(OCCCc4ccccc4)cc3n(CCCc3ccccc3)c12`, the IC50 is greater than 100 µM in the test on MCF7; 16.7 µM in the test with HepG2; greater than 100 µM in the test with Bel-7402; 19.8 µM in the test with BGC-823; greater than 100 µM in the test on HeLa.

These data come from ChEMBL document CHEMBL2311271 (Eur J Med Chem, 2013).
